In brackets after ≈: the same amount, converted by molar mass. Entries after “also recorded” stand apart in the source; their conditions may differ.
Tests used:
A549 cells [1] = test: MTT growth inhibition of A549 cells; type: cell-based; details: Homo sapiens
Outline: (§1)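 Cells were grown in RPMI 1640 or DMEM with 10% FBS and 100 U/mL penicillin-streptomycin at 37 °C, 5% CO2. Log-phase cells were seeded at 3–5×10³ per well and cultured 24 h before graded drug concentrations were added. After 24 or 48 h exposure, MTT (5 mg/mL solution) was added for 3–4 h. Medium was removed, formazan dissolved in DMSO with 10 min shaking, and OD read at 490 nm. Growth inhibition rate was calculated from OD. Data are mean ± SD of triplicates.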

H460 cells = test: MTT growth inhibition of H460 cells; type: cell-based; details: Homo sapiens
Outline: as §1

A549 cells [2] = test: Apoptosis of A549 cells; type: cell-based, human; details: 24 h
[3] = system: A549 subcutaneous transplanted tumor; test: In vivo antitumor efficacy in tumor-bearing nude mice; details: 21 days of administration
Outline: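 The xenograft model used A549 cells. Treatment ran for 21 days with body weight tracked against the start of dosing; n = 5 per group. At the end, surviving mice were killed and tumors were excised and weighed to calculate tumor inhibition rate.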

[4] = system: A549 subcutaneous transplanted tumor; test: HE staining of tumor tissues; type: in vivo, nude mice; details: tumor tissue after 21 days
Outline: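 Subcutaneous tumors were excised after 21 days of treatment once the surviving mice were killed. Tissue was washed twice in 0.9% saline, fixed in 4% paraformaldehyde, dehydrated, paraffin-embedded and sectioned. Sections were stained with hematoxylin and eosin and assessed for pathology. All procedures were done blind.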

Ki67 = test: Immunohistochemistry of Ki67 in tumor tissues; type: in vivo, nude mice; details: tumor tissue after 21 days
Outline: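 Tumors were taken at the end of the 21-day study and fixed in 4% paraformaldehyde for 24 h. They were dehydrated in absolute alcohol, paraffin-embedded and sectioned. Antigen retrieval was 5 min at high temperature in 0.01 M citrate buffer, pH 6.0. Primary antibody (1:200) was applied overnight at 4 °C, then secondary antibody for 30 min at 37 °C. Sections were developed with DAB, counterstained with hematoxylin and imaged. Scoring was blind.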

[5] = system: heart, liver, kidney and lung tissues; test: HE staining of organs; type: in vivo; details: lung of nude mice after administration

IC50 (A549 cells [1]; A549, 24 h): 45.9 µg/mL (≈ 53.7 µM)
IC50 (A549 cells [1]; A549, 48 h): 31.7 µg/mL (≈ 37.1 µM)
IC50 (H460 cells; NCI-H460, 24 h): 49.3 µg/mL (≈ 57.7 µM)
IC50 (H460 cells; NCI-H460, 48 h): 39.4 µg/mL (≈ 46.1 µM)
SMILES: CC(=O)O[C@H]1C(=O)[C@@]2(C)[C@H]([C@H](OC(=O)c3ccccc3)[C@]3(O)C[C@H](OC(=O)[C@H](O)[C@@H](NC(=O)c4ccccc4)c4ccccc4)C(C)=C1C3(C)C)[C@]1(OC(C)=O)CO[C@@H]1C[C@@H]2O [PTX, paclitaxel]
apoptosis rate (A549 cells [2]; A549, 5 μg/mL): 3.57%
apoptosis rate (A549 cells [2]; A549, 10 μg/mL): 7.34%
apoptosis rate (A549 cells [2]; A549, 20 μg/mL): 16.6%
body weight change ([3]; nude mice): gradual
tumor inhibition rate ([3]; tumor-bearing nude mice): 29.95%
necrosis of tumor tissue (necrotic area) [4]: approximately 20%
expression of Ki67 in tumor tissues (Ki67): 45.88%
pathological changes in organs (HE staining) [5]: pathological changes and tumor cell infiltration; also recorded: different degrees of pathological changes and necrosis in their hearts and livers

From paper PMC11297572 (International Journal of Nanomedicine, 2024)
